≈ marks a conversion by molar mass, not a printed value. Calls of active or inactive are those of the source. The calls are words filed in the database; no cut-off is given here.
Key:
[1] = test system: Enterococcus faecium; test: Antibacterial activity against vancomycin-resistant Enterococcus faecium TL-3273 infected in ICR mouse assessed as reduction in bacterial burden at 2.5 to 640 mg/kg, sc in presence of 1% carrageenan; format: functional, organism-based
How it was run: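 Male ICR mice made neutropenic with cyclophosphamide sc (150 mg/kg day −4, 100 mg/kg day −1). Thighs inoculated with ~10^5–10^6 CFU/ml in BHIB plus 1% carrageenan, 2 h before therapy. Total 2.5–640 mg/kg sc over 24 h in 1–12 divided doses, each with cilastatin 100 mg/kg. Thighs homogenised at 24 h, CFU plated; two mice (four thighs) per group.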

[2] = test system: Staphylococcus aureus; test: Antibacterial activity against methicillin-resistant Staphylococcus aureus SP-12249 by broth microdilution method; format: functional
How it was run: (§1)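 CLSI broth microdilution in cation-adjusted Mueller-Hinton broth; final inoculum approx. 10^5 CFU/well.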

[3] = test system: Enterococcus faecium; test: Antibacterial activity against vancomycin-resistant Enterococcus faecium TL-3621 by broth microdilution method; format: functional; how it was run: as §1
[4] = fT>MIC required for inducing 2-log killing effect in vancomycin-resistant Enterococcus faecium TL-3273-infected mouse; format: functional
How it was run: (§2)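 Neutropenic ICR mice (cyclophosphamide), thighs inoculated with ~10^5–10^6 CFU/ml in BHIB with 1% carrageenan 2 h before therapy. Total 2.5–640 mg/kg sc over 24 h in 1–12 doses, with cilastatin 100 mg/kg.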

[5] = test system: Enterococcus faecium; test: Antibacterial activity against vancomycin-resistant Enterococcus faecium TL-3273 by broth microdilution method; format: functional; how it was run: as §1
[6] = fT>MIC required for bacteriostatic effect in vancomycin-resistant Enterococcus faecium TL-3621-infected mouse; format: functional; how it was run: as §2
[7] = fT>MIC required for inducing 2-log killing effect in vancomycin-resistant Enterococcus faecium TL-3621-infected mouse; format: functional; how it was run: as §2
[8] = Protein binding in mouse serum at 30 ug/ml by ultrafiltration method; format: ADME, cell-free; conditions: read-out: PB (converted)
[9] = fT>MIC required for bacteriostatic effect in vancomycin-resistant Enterococcus faecium TL-3273-infected mouse; format: functional; how it was run: as §2
[10] = fT>MIC required for inducing 1-log killing effect in methicillin-resistant Staphylococcus aureus TL-3677-infected mouse; format: functional
[11] = test system: Staphylococcus aureus; test: Antibacterial activity against methicillin-resistant Staphylococcus aureus TL-3677 by broth microdilution method; format: functional; how it was run: as §1
[12] = fT>MIC required for inducing 1-log killing effect in vancomycin-resistant Enterococcus faecium TL-3621-infected mouse; format: functional; how it was run: as §2
[13] = Protein binding in mouse serum at 100 ug/ml by ultrafiltration method; format: ADME, cell-free; conditions: read-out: PB (converted)
[14] = Protein binding in mouse serum at 10 ug/ml by ultrafiltration method; format: ADME, cell-free; conditions: read-out: PB (converted)
[15] = fT>MIC required for inducing 2-log killing effect in methicillin-resistant Staphylococcus aureus SP-12249-infected mouse; format: functional
[16] = fT>MIC required for bacteriostatic effect in methicillin-resistant Staphylococcus aureus SP-12249-infected mouse; format: functional
[17] = fT>MIC required for bacteriostatic effect in methicillin-resistant Staphylococcus aureus TL-3677-infected mouse; format: functional
[18] = fT>MIC required for inducing 1-log killing effect in vancomycin-resistant Enterococcus faecium TL-3273-infected mouse; format: functional; how it was run: as §2
[19] = fT>MIC required for inducing 2-log killing effect in methicillin-resistant Staphylococcus aureus TL-3677-infected mouse; format: functional
[20] = fT>MIC required for inducing 1-log killing effect in methicillin-resistant Staphylococcus aureus SP-12249-infected mouse; format: functional
[21] = test system: Enterococcus faecium; test: Antibacterial activity against vancomycin-resistant Enterococcus faecium TL-3273 at 0.5 to 8 ug/mL by time-kill analysis in presence of 1% carrageenan; format: functional, organism-based

## C[C@H]1C=C(c2csc(SC3=C(C(=O)O)N4C(=O)[C@H]([C@@H](C)O)[C@H]4[C@H]3C)n2)CN1 [RAZUPENEM]
[1]
  Activity: Active
[2]
  MIC: 1 µg/mL (≈ 2.45 µM)
[3]
  MIC: 2 µg/mL (≈ 4.91 µM)
[4]
  fT>MIC: 16%
[5]
  MIC: 2 µg/mL (≈ 4.91 µM)
[6]
  fT>MIC: 10%
[7]
  fT>MIC: 19%
[8]
  fraction unbound at 30 ug/ml: 0.24
[9]
  fT>MIC: 9%
[10]
  fT>MIC: 27%
[11]
  MIC: 0.12 µg/mL (≈ 0.294 µM)
[12]
  fT>MIC: 14%
[13]
  fraction unbound at 100 ug/ml: 0.22
[14]
  fraction unbound at 10 ug/ml: 0.25
[15]
  fT>MIC: 37%
[16]
  fT>MIC: 23%
[17]
  fT>MIC: 23%
[18]
  fT>MIC: 12%
[19]
  fT>MIC: 32%
[20]
  fT>MIC: 30%
[21]
  Activity: Active
